Experimental data published in ChEMBL document CHEMBL4270665, “Biodegradable Amphipathic Peptide Hydrogels as Extended-Release System for Opioid Peptides” (J Med Chem, 2018).
Active and inactive are the calls of the source. No cut-off for these calls is given here. Starred links: 1 amine or outer side, 2 acyl side, 3 side chain; linkers in the order of their positions; H or OH if unused. Non-standard residues stand in square brackets, D forms with d. Residues, ends and D or L forms follow the SMILES beside them. X1 = O=C1[C@@H](N[*:1])Cc2ccccc2CN1CCC(=O)[*:2]; Dmt = Cc1cc(O)cc(C)c1C[C@H](N)C(=O)O; β3hF = N[C@H](CC(=O)O)Cc1ccccc1

How the values were obtained:
[1] = target: T1, Mu-type opioid receptor (Homo sapiens, UniProt P35372); assay: Displacement of [3H]DAMGO from human MOR expressed in CHO cell membranes after 60 mins by liquid scintillation counting
[2] = target: T1, Mu-type opioid receptor; assay: Agonist activity at human MOR expressed in CHO cell membranes after 60 mins by [35S]GTPgammaS binding assay; format: functional
Method in brief: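 Membranes from CHO cells stably expressing human MOR; agonist-stimulated [35S]GTPγS binding. Potency given as EC50 and efficacy (full or partial agonism) measured at human MOR.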

[3] = target: T1, Mu-type opioid receptor; assay: Agonist activity at human MOR expressed in human U2OS cells co-expressing enzyme acceptor-tagged beta-arrestin2 fusion protein assessed as induction of beta-arrestin2 recruitment preincubated for 90 mins measured by PathHunter assay; format: functional, cell-based
[4] = system: Mus musculus; assay: Antinociceptive activity in CD1 mouse assessed as increase in tail-flick latency at 5.6 umol/kg, sc measured up to 7 hrs post dose; format: functional, organism-based
[5] = system: Mus musculus; assay: Antinociceptive activity in CD1 mouse assessed as increase in tail-flick latency at 0.56 umol, sc co-formulated with H-Phe-Gln-Phe-Gln-Phe-Lys-NH2 measured up to 72 hrs post dose; format: functional, organism-based
Method in brief: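 Mice received peptide (0.56 μmol/mouse) co-formulated with hydrogelator at 2% (v/w), sc in 150 μL per mouse. Controls were hydrogelator alone or saline. Radiant-heat tail-flick test read as %MPE over time, with AUC calculated. 6−8 mice per group, mean ± SEM. Two-way ANOVA with Bonferroni post hoc test.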

[6] = system: Mus musculus; assay: Antinociceptive activity in sc dosed CD1 mouse assessed as increase in tail-flick latency measured up to 72 hrs post dose; format: functional, organism-based
Method in brief: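 Radiant heat tail-flick test in mice after subcutaneous injection of 150 μL per mouse. The peptide (0.56 μmol/mouse) was given coformulated with hydrogelator (2% v/w) or conjugated as a biogel (2% v/w). Hydrogelator alone and saline served as controls. Latency was followed as %MPE over time with AUC calculated. Groups were 6−8 mice, reported as mean ± SEM, with two-way ANOVA and Bonferroni post hoc test.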

[7] = Half life in human plasma at 9 uM at 37 degC by LC-MS analysis; format: ADME, cell-free
Method in brief: (§1)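 Peptides were incubated in human plasma at 37 °C, and samples were collected at different time points. Half-life was calculated from the degradation profile. Major metabolites were identified by LC−MS analysis of the collected samples.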

[8] = Prodrug conversion in human plasma assessed as H-Dmt-DArg-Phe-Phe-Gln-Phe-Gln-OH metabolite formation at 9 uM after 30 to 45 mins by LC-MS analysis; format: ADME, cell-free; method in brief: as §1
[9] = Prodrug conversion in human plasma assessed as H-Dmt-DArg-Phe-Phe-Gln-OH metabolite formation at 9 uM after 30 to 45 mins by LC-MS analysis; format: ADME, cell-free
[10] = Prodrug conversion in human plasma assessed as H-Dmt-DArg-Phe-OH metabolite formation at 9 uM after 30 to 45 mins by LC-MS analysis; format: ADME, cell-free; method in brief: as §1
[11] = system: Mus musculus; assay: Antinociceptive activity in CD1 mouse assessed as increase in tail-flick latency at 6.8 umol/kg, sc measured up to 8 hrs post dose; format: functional, organism-based
Method in brief: (§2)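 Peptide given as a solution, sc, with a saline control group. Radiant-heat tail-flick test read as %MPE over time, with AUC of the time curves calculated. 6−8 mice per group, mean ± SEM. Two-way ANOVA with Bonferroni post hoc test.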

[12] = system: Mus musculus; assay: Antinociceptive activity in CD1 mouse assessed as increase in tail-flick latency at 5.8 umol/kg, sc measured after 8 hrs post dose; format: functional, organism-based
[13] = system: Mus musculus; assay: Antinociceptive activity in CD1 mouse assessed as increase in tail-flick latency at 14 umol/kg, sc measured up to 96 hrs post dose relative to control; format: functional
[14] = system: Mus musculus; assay: Antinociceptive activity in CD1 mouse assessed as increase in tail-flick latency at 4.2 umol/kg, sc measured up to 3 to 4 hrs post dose; format: functional, organism-based; method in brief: as §2
[15] = Metabolic stability in C57BL/6 mouse hind limb assessed as compound remaining at 150 ul, sc measured after 72 hrs post dose by SPECT/CT analysis; format: ADME, organism-based, Hindlimb; conditions: read-out: Stability
Method in brief: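 Hydrogel degradation was followed after subcutaneous injection in mice by determining the hydrogel volume remaining at the injection site, up to 72 h.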

[16] = system: Mus musculus; assay: Antinociceptive activity in sc dosed CD1 mouse assessed as increase in tail-flick latency measured up to 3 hrs post dose; format: functional, organism-based
[17] = system: Mus musculus; assay: Antinociceptive activity in CD1 mouse assessed as increase in tail-flick latency at 0.58 umol/kg, sc co-formulated with H-Phe-Glu-Phe-Gln-Phe-Lys-NH2 measured up to 72 hrs post dose; format: functional, organism-based
[18] = system: Mus musculus; assay: Antinociceptive activity in CD1 mouse assessed as increase in tail-flick latency at 13 umol/kg, sc measured up to 96 hrs post dose relative to control; format: functional
[19] = system: Mus musculus; assay: Antinociceptive activity in CD1 mouse assessed as increase in tail-flick latency at 1.8 umol/kg, sc measured after 4 hrs post dose; format: functional, organism-based
[20] = system: Mus musculus; assay: Antinociceptive activity in CD1 mouse assessed as increase in tail-flick latency at 0.30 umol, sc co-formulated with H-Phe-Glu-Phe-Gln-Phe-Lys-NH2 measured up to 72 hrs post dose; format: functional, organism-based
[21] = system: Mus musculus; assay: Antinociceptive activity in sc dosed CD1 mouse assessed as increase in tail-flick latency measured up to 24 hrs post dose; format: functional, organism-based
[22] = system: Mus musculus; assay: Antinociceptive activity in CD1 mouse assessed as increase in tail-flick latency at 3.9 umol/kg, sc measured up to 3 to 4 hrs post dose; format: functional, organism-based
Method in brief: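 Radiant heat tail-flick test on an analgesiometer after subcutaneous injection of solutions in mice. Doses were 3.0, 3.9, 4.2 or 6.8 μmol/kg, with saline as control. Response was expressed as %MPE over time and AUC was calculated. Groups were 6−8 mice, reported as mean ± SEM, with two-way ANOVA and Bonferroni post hoc test.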

T1 sequence (P35372 whole entry): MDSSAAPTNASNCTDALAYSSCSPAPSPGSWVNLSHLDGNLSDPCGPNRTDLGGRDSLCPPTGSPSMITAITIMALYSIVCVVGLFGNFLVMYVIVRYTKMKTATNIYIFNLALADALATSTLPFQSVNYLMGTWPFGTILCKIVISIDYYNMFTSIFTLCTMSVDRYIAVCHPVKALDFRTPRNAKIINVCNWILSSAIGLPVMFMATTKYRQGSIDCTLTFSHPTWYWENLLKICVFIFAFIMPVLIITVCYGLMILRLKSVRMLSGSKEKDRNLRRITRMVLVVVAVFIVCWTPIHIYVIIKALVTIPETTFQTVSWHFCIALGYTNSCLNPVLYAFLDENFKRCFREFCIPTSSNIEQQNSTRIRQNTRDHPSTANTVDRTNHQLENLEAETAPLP

`Cc1cc(O)cc(C)c1C[C@H](N)C(=O)N[C@H](CCCNC(=N)N)C(=O)N[C@H]1Cc2ccccc2CN(CCC(=O)N[C@@H](Cc2ccccc2)C(=O)N[C@@H](CCC(N)=O)C(=O)N[C@@H](Cc2ccccc2)C(=O)N[C@@H](CCC(N)=O)C(=O)N[C@@H](Cc2ccccc2)C(=O)N[C@@H](CCCCN)C(N)=O)C1=O` (H-[Dmt][dR][X1]FQFQFK-NH2) showed a Ki [1] of 5 to 141 nM.

For `Cc1cc(O)cc(C)c1C[C@H](N)C(=O)N[C@H](CCCNC(=N)N)C(=O)N[C@@H](Cc1ccccc1)C(=O)N[C@@H](Cc1ccccc1)C(N)=O`, the EC50 [2] was 0.19 nM, the Activity [3] was “inactive” and the Ki [1] was 0.037 nM. The Activity [4] was “Active” and the Activity [5] was “Active”.

In the case of `Cc1cc(O)cc(C)c1C[C@H](N)C(=O)N[C@H](CCCNC(=N)N)C(=O)N[C@@H](Cc1ccccc1)C(=O)N[C@@H](Cc1ccccc1)C(=O)N[C@@H](CCC(N)=O)C(=O)N[C@@H](Cc1ccccc1)C(=O)N[C@@H](CCC(N)=O)C(=O)N[C@@H](Cc1ccccc1)C(=O)N[C@@H](CCCCN)C(N)=O` (H-[Dmt][dR]FFQFQFK-NH2), the Activity [6] is reported as “Active”, the half-life at 9 µM [7] is reported as 16 min and the Drug metabolism [8] is reported as “Metabolite_Detected”. For the same molecule, the Drug metabolism [9] was “Metabolite_Detected” and the Drug metabolism [10] was “Metabolite_Detected”.

`Cc1cc(O)cc(C)c1C[C@H](N)C(=O)N1CCC[C@H]1C(=O)N[C@@H](Cc1ccccc1)C(=O)N[C@@H](Cc1ccccc1)C(=O)N[C@@H](CCC(=O)O)C(=O)N[C@@H](Cc1ccccc1)C(=O)N[C@@H](CCC(N)=O)C(=O)N[C@@H](Cc1ccccc1)C(=O)N[C@@H](CCCCN)C(N)=O` showed a Ki [1] of 5 to 141 nM.

In the case of `Cc1cc(O)cc(C)c1C[C@H](N)C(=O)N[C@H](CCCNC(=N)N)C(=O)N[C@@H](Cc1ccccc1)C(=O)O`, the EC50 [2] is reported as 3.67 nM, the Ki [1] is reported as 0.52 nM and the Activity [11] is reported as “Active”.

For `Cc1cc(O)cc(C)c1C[C@H](N)C(=O)N[C@H](CCCCN)C(=O)N[C@@H](Cc1ccccc1)C(=O)N[C@@H](Cc1ccccc1)C(N)=O`, the EC50 [2] was 0.1 to 0.86 nM, the Activity [3] was “inactive” and the Activity [12] was “Active”. The Activity [5] was “Active”.

With `Cc1cc(O)cc(C)c1C[C@H](N)C(=O)N1CCC[C@H]1C(=O)N[C@@H](Cc1ccccc1)C(=O)N[C@@H](Cc1ccccc1)C(N)=O` the EC50 [2] was 0.1 to 0.86 nM, the Activity [3] was “inactive” and the MPE [13] was less than 80%.

With `Cc1cc(O)cc(C)c1C[C@H](N)C(=O)N[C@H](CCCNC(=N)N)C(=O)N[C@@H](Cc1ccccc1)C(=O)N[C@@H](Cc1ccccc1)C(=O)N[C@@H](CCC(N)=O)C(=O)O` the EC50 [2] was 0.28 nM, the Ki [1] was 0.34 nM and the Activity [14] was “Active”.

H-FQFQFK-NH2 gave a remaining at 72 h [15] of 20%.

With `Cc1cc(O)cc(C)c1C[C@H](N)C(=O)N1CCC[C@H]1C(=O)N[C@@H](Cc1c[nH]c2ccccc12)C(=O)N[C@@H](Cc1ccccc1)C(=O)N[C@@H](CCC(N)=O)C(=O)N[C@@H](Cc1ccccc1)C(=O)N[C@@H](CCC(N)=O)C(=O)N[C@@H](Cc1ccccc1)C(=O)N[C@@H](CCCCN)C(N)=O` (H-[Dmt]PWFQFQFK-NH2) the Ki [1] was 5 to 141 nM.

For `Cc1cc(O)cc(C)c1C[C@H](N)C(=O)N[C@H](CCCNC(=N)N)C(=O)N[C@@H](Cc1ccccc1)C(=O)N[C@@H](Cc1ccccc1)C(=O)N[C@@H](CCC(N)=O)C(=O)N[C@H](CC(=O)N[C@@H](Cc1ccccc1)C(=O)N[C@@H](CCC(N)=O)C(=O)N[C@@H](Cc1ccccc1)C(=O)N[C@@H](CCCCN)C(N)=O)Cc1ccccc1` (H-[Dmt][dR]FFQ[β3hF]FQFK-NH2), the Ki [1] was 5 to 141 nM, the Activity [16] was “inactive” and the Activity [17] was “inactive”. It also gave a half-life at 9 µM [7] of 123 min.

In the case of `Cc1cc(O)cc(C)c1C[C@H](N)C(=O)N1CCC[C@H]1C(=O)N[C@@H](Cc1c[nH]c2ccccc12)C(=O)N[C@@H](Cc1ccccc1)C(N)=O`, the EC50 [2] is reported as 0.1 to 0.86 nM, the Activity [3] is reported as “inactive” and the MPE [18] is reported as less than 80%.

Work on `Cc1cc(O)cc(C)c1C[C@H](N)C(=O)N1CCC[C@H]1C(=O)N[C@@H](Cc1ccccc1)C(=O)N[C@@H](Cc1ccccc1)C(=O)N[C@@H](CCC(N)=O)C(=O)N[C@@H](Cc1ccccc1)C(=O)N[C@@H](CCC(N)=O)C(=O)N[C@@H](Cc1ccccc1)C(=O)N[C@@H](CCCCN)C(N)=O` (H-[Dmt]PFFQFQFK-NH2) yielded a Ki [1] of 5 to 141 nM.

With `Cc1cc(O)cc(C)c1C[C@H](N)C(=O)N[C@H](CCCNC(=N)N)C(=O)N[C@H]1Cc2ccccc2CN(CCC(N)=O)C1=O` the Activity [3] was “inactive”, the Activity [19] was “Active” and the Activity [20] was “Active”.

With `Cc1cc(O)cc(C)c1C[C@H](N)C(=O)N[C@H](CCCCN)C(=O)N[C@@H](Cc1ccccc1)C(=O)N[C@@H](Cc1ccccc1)C(=O)N[C@@H](CCC(=O)O)C(=O)N[C@@H](Cc1ccccc1)C(=O)N[C@@H](CCC(N)=O)C(=O)N[C@@H](Cc1ccccc1)C(=O)N[C@@H](CCCCN)C(N)=O` (H-[Dmt][dK]FFEFQFK-NH2) the Ki [1] was 5 to 141 nM and the Activity [21] was “Active”.

For `Cc1cc(O)cc(C)c1C[C@H](N)C(=O)N[C@H](CCCCN)C(=O)N[C@@H](Cc1ccccc1)C(=O)N[C@@H](Cc1ccccc1)C(=O)N[C@@H](CCC(N)=O)C(=O)N[C@@H](Cc1ccccc1)C(=O)N[C@@H](CCC(N)=O)C(=O)N[C@@H](Cc1ccccc1)C(=O)N[C@@H](CCCCN)C(N)=O` (H-[Dmt][dK]FFQFQFK-NH2), the Ki [1] was 5 to 141 nM and the Activity [21] was “Active”.

With `N=C(N)NCCC[C@@H](NC(=O)[C@@H](N)Cc1ccc(O)cc1)C(=O)N[C@@H](Cc1ccccc1)C(=O)N[C@@H](Cc1ccccc1)C(=O)N[C@@H](CCC(N)=O)C(=O)N[C@@H](Cc1ccccc1)C(=O)N[C@@H](CCC(N)=O)C(=O)N[C@@H](Cc1ccccc1)C(=O)N[C@@H](CCCCN)C(N)=O` the half-life at 9 µM [7] was 18 min.

In the case of `Cc1cc(O)cc(C)c1C[C@H](N)C(=O)N[C@H](CCCNC(=N)N)C(=O)N[C@@H](Cc1ccccc1)C(=O)N[C@@H](Cc1ccccc1)C(=O)N[C@@H](CCC(N)=O)C(=O)N[C@@H](Cc1ccccc1)C(=O)N[C@@H](CCC(N)=O)C(=O)O`, the EC50 [2] is reported as 47.5 nM, the Ki [1] is reported as 6.16 nM and the Activity [22] is reported as “Active”.

In the case of H-FEFQFK-NH2, the remaining at 72 h [15] is reported as 20%.
